Measured values: article PMC6606825 (Journal of Ginseng Research, 2018)

Test: Pharmacokinetics of CK and its metabolite 20
Assay type: in vivo, healthy Chinese volunteers
Procedure, shortened: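 Healthy adults given one oral tablet dose fasting (overnight, or 10 h in a crossover food-effect arm); 30 subjects from the 100/200/400 mg groups were pooled with 24 from 200 mg fasting periods. Plasma was stored at −70°C, extracted with MTBE plus internal standards and assayed by LC-MS/MS. Cmax was observed and AUClast calculated by linear trapezoid, each divided by dose. The metabolite/parent ratio was also calculated. Genotyping used Sequenom MassARRAY, and log-transformed values were compared by one-way ANOVA.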

[1] = ABCC4 rs1151471 CC, n = 2, mean (SD)
[2] = ABCC4 rs2274406 TT (first line), mean (SD)
[3] = ABCC4 rs2274406 TT (third line), mean (SD)
[4] = ABCG2 rs2054576 AA (first line), mean (SD)
[5] = ABCG2 rs2054576 AA (third line), mean (SD)

## CC(C)=CCC[C@](C)(O[C@@H]1O[C@H](CO)[C@@H](O)[C@H](O)[C@H]1O)[C@H]1CC[C@]2(C)[C@@H]1[C@H](O)C[C@@H]1[C@@]3(C)CC[C@H](O)C(C)(C)[C@@H]3CC[C@]12C [Ginsenoside compound K, 20-O-beta-D-glucopyranosyl-20(S)-protopanaxadiol]
100, 200, 400 mg single-dose groups and food-effect trial, fasting
  dose-normalized exposure among the groups: not significantly different
ABCB1 rs1045642 AA, mean (SD)
  CK AUClast/D: 28.81 (11.93)
  CK Cmax/D: 4.03 (1.47)
ABCB1 rs1045642 AG, mean (SD)
  CK AUClast/D: 27.71 (15.58)
  CK Cmax/D: 3.50 (1.91)
ABCB1 rs1045642 GG, mean (SD)
  CK AUClast/D: 31.19 (22.91)
  CK Cmax/D: 4.13 (2.82)
ABCB1 rs1128503 AA, mean (SD)
  CK AUClast/D: 28.07 (15.30)
  CK Cmax/D: 3.67 (1.80)
ABCB1 rs1128503 AG, mean (SD)
  CK AUClast/D: 28.43 (20.03)
  CK Cmax/D: 3.66 (2.34)
ABCB1 rs1128503 GG, mean (SD)
  CK AUClast/D: 33.81 (17.43)
  CK Cmax/D: 4.67 (3.44)
ABCB1 rs2032582 AA, mean (SD)
  CK AUClast/D: 26.68 (12.71)
  CK Cmax/D: 3.81 (2.02)
ABCB1 rs2032582 CA, mean (SD)
  CK AUClast/D: 27.47 (15.11)
  CK Cmax/D: 3.46 (1.72)
ABCB1 rs2032582 CC, mean (SD)
  CK AUClast/D: 33.69 (25.60)
  CK Cmax/D: 4.42 (3.14)
ABCC2 rs717620 CC, mean (SD)
  CK AUClast/D: 31.60 (19.89)
  CK Cmax/D: 3.98 (2.30)
ABCC2 rs717620 CT, mean (SD)
  CK AUClast/D: 25.18 (13.50)
  CK Cmax/D: 3.48 (2.01)
ABCC2 rs2273697 GA, mean (SD)
  CK AUClast/D: 35.66 (26.59)
  CK Cmax/D: 4.74 (3.23)
ABCC2 rs2273697 GG, mean (SD)
  CK AUClast/D: 25.98 (12.06)
  CK Cmax/D: 3.35 (1.44)
ABCC2 rs2756109 GG, mean (SD)
  CK AUClast/D: 27.59 (12.16)
ABCC2 rs3740066 CC, mean (SD)
  CK AUClast/D: 32.09 (20.46)
  CK Cmax/D: 4.02 (2.37)
ABCC2 rs3740066 CT, mean (SD)
  CK Cmax/D: 3.3 (1.87)
ABCC2 rs3740066 TT, n = 1
  CK AUClast/D: 55.95 (—)
  CK Cmax/D: 6.24 (—)
ABCC3 rs4148416 CC, mean (SD)
  CK AUClast/D: 29.20 (18.77)
  CK Cmax/D: 3.72 (2.07)
ABCC3 rs4148416 CT, mean (SD)
  CK AUClast/D: 27.15 (14.29)
  CK Cmax/D: 3.78 (2.53)
ABCC3 rs4793665 CT, mean (SD)
  CK AUClast/D: 29.14 (12.55)
  CK Cmax/D: 4.04 (2.17)
ABCC3 rs4793665 TT, mean (SD)
  CK AUClast/D: 28.53 (18.94)
  CK Cmax/D: 3.65 (2.19)
ABCC3 rs12051822 GA, mean (SD)
  CK AUClast/D: 23.66 (11.90)
  CK Cmax/D: 3.09 (1.13)
ABCC3 rs12051822 GG, mean (SD)
  CK AUClast/D: 30.37 (18.95)
  CK Cmax/D: 3.96 (2.39)
[1]
  CK AUClast/D: 13.68 (2.21)
  CK Cmax/D: 2.08 (0.39)
ABCC4 rs1151471 TC, mean (SD)
  CK AUClast/D: 24.64 (13.71)
  CK Cmax/D: 3.32 (2.06)
ABCC4 rs1151471 TT, mean (SD)
  CK AUClast/D: 32.65 (19.80)
  CK Cmax/D: 4.16 (2.32)
ABCC4 rs1189437 GG, n = 1
  CK AUClast/D: 12.12 (−)
  CK Cmax/D: 1.80 (−)
ABCC4 rs1189437 GT, mean (SD)
  CK AUClast/D: 20.77 (9.40)
  CK Cmax/D: 2.74 (1.29)
ABCC4 rs1189437 TT, mean (SD)
  CK AUClast/D: 31.84 (19.14)
  CK Cmax/D: 4.06 (2.19)
ABCC4 rs1751034 TC, mean (SD)
  CK AUClast/D: 18.58 (7.25)
  CK Cmax/D: 2.45 (0.95)
ABCC4 rs1751034 TT, mean (SD)
  CK AUClast/D: 32.53 (18.96)
  CK Cmax/D: 4.23 (2.32)
ABCC4 rs2274406 CT, mean (SD)
  CK AUClast/D: 28.24 (19.96)
  CK Cmax/D: 3.68 (2.42)
[2]
  CK AUClast/D: 33.40 (14.80)
  CK Cmax/D: 4.70 (2.25)
[3]
  CK AUClast/D: 26.57 (13.77)
  CK Cmax/D: 3.25 (1.32)
ABCC4 rs2274407 CA, mean (SD)
  CK AUClast/D: 28.22 (13.76)
  CK Cmax/D: 3.43 (1.35)
ABCC4 rs2274407 CC, mean (SD)
  CK AUClast/D: 28.81 (18.82)
  CK Cmax/D: 3.84 (2.38)
ABCC4 rs4148546 AA, mean (SD)
  CK AUClast/D: 26.51 (15.61)
  CK Cmax/D: 3.43 (1.93)
ABCC4 rs4148546 GA, mean (SD)
  CK Cmax/D: 3.49 (1.91)
ABCC4 rs4148546 GG, mean (SD)
  CK AUClast/D: 39.82 (26.88)
  CK Cmax/D: 4.87 (2.88)
ABCC4 rs11568658 CC, mean (SD)
  CK AUClast/D: 28.31 (19.56)
[4]
  CK AUClast/D: 25.61 (12.77)
  CK Cmax/D: 3.31 (1.53)
[5]
  CK AUClast/D: 25.70 (13.01)
  CK Cmax/D: 3.29 (1.35)
ABCG2 rs2054576 GA, mean (SD)
  CK AUClast/D: 32.78 (22.38)
  CK Cmax/D: 4.31 (2.78)
ABCG2 rs2231142 GG, mean (SD)
  CK AUClast/D: 27.45 (13.31)
  CK Cmax/D: 3.51 (1.56)
ABCG2 rs2231142 GT, mean (SD)
  CK AUClast/D: 31.50 (23.56)
  CK Cmax/D: 3.89 (2.60)
ABCG2 rs2231142 TT, mean (SD)
  CK AUClast/D: 25.70 (13.01)
  CK Cmax/D: 3.29 (1.35)
ABCG2 rs2231148 AA, mean (SD)
  CK AUClast/D: 35.54 (21.89)
  CK Cmax/D: 4.43 (2.92)
ABCG2 rs2231148 AT, mean (SD)
  CK AUClast/D: 39.28 (26.36)
  CK Cmax/D: 4.87 (3.24)
ABCG2 rs2231148 TT, mean (SD)
  CK AUClast/D: 23.05 (8.91)
  CK Cmax/D: 3.09 (1.18)
ABCG2 rs2725248 AA, mean (SD)
  CK AUClast/D: 26.94 (18.76)
  CK Cmax/D: 3.68 (2.42)
ABCG2 rs2725248 CA, mean (SD)
  CK AUClast/D: 31.91 (15.94)
  CK Cmax/D: 3.96 (1.89)
ABCG2 rs2725248 CC, mean (SD)
  CK AUClast/D: 40.01 (16.71)
